Source: ChEMBL document CHEMBL4011649 (J Med Chem, 2017)
The source made the active and inactive calls. The calls are words filed in the database; no cut-off is given here.

Columns and labels:
[1] = molecular target: T1, 5-hydroxytryptamine receptor 2C (Homo sapiens) (UniProt P28335); assay: Ratio of Emax to EC50 for human 5-HT2C-INI receptor isoform expressed in Flp-IN HEK293 cells; format: cell-based
T1 sequence (whole entry): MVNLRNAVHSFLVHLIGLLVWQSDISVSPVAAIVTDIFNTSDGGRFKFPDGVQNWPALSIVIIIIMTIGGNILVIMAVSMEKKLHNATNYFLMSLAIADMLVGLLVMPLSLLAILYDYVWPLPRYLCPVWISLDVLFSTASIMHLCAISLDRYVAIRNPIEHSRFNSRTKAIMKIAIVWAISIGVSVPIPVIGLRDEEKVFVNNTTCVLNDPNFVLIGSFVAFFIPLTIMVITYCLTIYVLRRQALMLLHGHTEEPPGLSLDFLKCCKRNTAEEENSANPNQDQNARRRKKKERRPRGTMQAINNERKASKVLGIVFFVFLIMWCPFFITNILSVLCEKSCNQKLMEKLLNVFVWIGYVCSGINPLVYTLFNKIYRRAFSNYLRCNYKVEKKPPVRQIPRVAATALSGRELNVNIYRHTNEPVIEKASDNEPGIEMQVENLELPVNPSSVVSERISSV

[2] = molecular target: T2, 5-hydroxytryptamine receptor 2C (Homo sapiens, UniProt P28335); assay: Agonist activity at human 5-HT2C-INI receptor isoform expressed in Flp-IN HEK293 cells assessed as induction of Gq-mediated calcium flux measured every second for 5 mins by Fluo-4 dye based FLIPR assay; format: functional, cell-based
T2 sequence (P28335 whole entry): T1 sequence (whole entry)

5-HT2A receptor = 5-HT2A receptor (Homo sapiens, UniProt P28223); assay: Agonist activity at human 5-HT2A receptor expressed in Flp-IN HEK293 cells assessed as induction of calcium flux measured every second for 5 mins by Fluo-4 dye based FLIPR assay relative to serotonin; format: cell-based; details: Flp-IN HEK293 cells expressing human 5-HT2A receptor
Sequence of 5-HT2A receptor (P28223 whole entry): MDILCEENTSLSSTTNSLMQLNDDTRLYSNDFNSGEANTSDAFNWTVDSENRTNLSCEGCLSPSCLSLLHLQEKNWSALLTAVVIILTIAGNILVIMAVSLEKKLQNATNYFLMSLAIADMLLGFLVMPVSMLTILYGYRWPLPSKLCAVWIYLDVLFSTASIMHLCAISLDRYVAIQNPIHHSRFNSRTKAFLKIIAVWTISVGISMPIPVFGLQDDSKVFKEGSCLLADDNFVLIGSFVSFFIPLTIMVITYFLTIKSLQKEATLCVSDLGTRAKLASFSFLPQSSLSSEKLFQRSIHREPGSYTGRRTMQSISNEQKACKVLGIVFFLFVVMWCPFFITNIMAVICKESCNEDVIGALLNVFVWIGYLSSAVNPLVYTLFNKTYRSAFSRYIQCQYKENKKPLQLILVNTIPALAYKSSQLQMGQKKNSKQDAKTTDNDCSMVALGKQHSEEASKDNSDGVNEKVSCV

[3] = molecular target: T3, 5-hydroxytryptamine receptor 2A (Homo sapiens, UniProt P28223); assay: Agonist activity at human 5-HT2A receptor expressed in Flp-IN HEK293 cells assessed as induction of calcium flux measured every second for 5 mins by Fluo-4 dye based FLIPR assay; format: cell-based
T3 sequence (P28223 whole entry, the tested form may be a part, canonical isoform): as the sequence (P28223 whole entry) above

[4] = molecular target: T1, 5-hydroxytryptamine receptor 2C (Homo sapiens); assay: Agonist activity at tTA containing TEV cleavage site-fused 5-HT2C-INI receptor isoform (unknown origin) expressed in TEV-fused beta-arrestin2 expressing HEK cells assessed as induction of beta-arrestin2 recruitment up to 10 uM after 20 hrs by Tango assay; format: cell-based
Outline: (§1)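 HTLA cells (HEK cells with TEV-fused β-arrestin-2 and tTA-driven luciferase) transfected with tTA-fused 5-HT2C-INI receptor carrying a TEV site. Luminescence read after 20 min lysis at room temperature. Normalized to % 5-HT and fitted sigmoidally. NA means no activity up to 10 μM. Mean of n = 3.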

[5] = molecular target: T1, 5-hydroxytryptamine receptor 2C (Homo sapiens); assay: Agonist activity at human 5-HT2C-INI receptor isoform expressed in Flp-IN HEK293 cells assessed as induction of Gq-mediated calcium flux measured every second for 5 mins by Fluo-4 dye based FLIPR assay relative to serotonin; format: functional, cell-based
[6] = molecular target: T4, 5-hydroxytryptamine receptor 2B (Homo sapiens, UniProt P41595); assay: Agonist activity at human 5-HT2B receptor expressed in Flp-IN HEK293 cells assessed as induction of calcium flux up to 10 uM measured every second for 5 mins by Fluo-4 dye based FLIPR assay; format: cell-based; details: hek293, 5 min
T4 sequence (P41595 whole entry): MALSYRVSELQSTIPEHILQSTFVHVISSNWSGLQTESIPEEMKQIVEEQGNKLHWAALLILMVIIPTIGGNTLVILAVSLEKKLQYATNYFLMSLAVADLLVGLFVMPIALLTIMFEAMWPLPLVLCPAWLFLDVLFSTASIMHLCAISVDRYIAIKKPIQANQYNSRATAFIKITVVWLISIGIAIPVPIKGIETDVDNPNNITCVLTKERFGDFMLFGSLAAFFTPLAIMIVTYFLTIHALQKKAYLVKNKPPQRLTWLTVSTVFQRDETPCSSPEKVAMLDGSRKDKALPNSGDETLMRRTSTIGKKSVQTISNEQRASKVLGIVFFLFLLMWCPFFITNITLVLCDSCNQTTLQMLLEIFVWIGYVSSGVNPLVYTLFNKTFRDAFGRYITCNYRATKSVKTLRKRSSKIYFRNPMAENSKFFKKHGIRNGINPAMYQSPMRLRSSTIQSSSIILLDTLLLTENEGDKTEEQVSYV

5-HT2B receptor = 5-HT2B receptor (Homo sapiens, UniProt P41595); assay: Agonist activity at human 5-HT2B receptor expressed in Flp-IN HEK293 cells assessed as induction of calcium flux measured every second for 5 mins by Fluo-4 dye based FLIPR assay relative to serotonin; format: cell-based; details: Flp-IN HEK293 cells expressing human 5-HT2B receptor
Sequence of 5-HT2B receptor (P41595 whole entry): as above

[7] = molecular target: T4, 5-hydroxytryptamine receptor 2B; assay: Agonist activity at human 5-HT2B receptor expressed in Flp-IN HEK293 cells assessed as induction of calcium flux measured every second for 5 mins by Fluo-4 dye based FLIPR assay; format: cell-based
Homo sapiens = species: Homo sapiens; assay: Selectivity ratio of EC50 for human 5HT2B receptor to EC50 for human 5HT2C-INI receptor
[8] = molecular target: T3, 5-hydroxytryptamine receptor 2A; assay: Agonist activity at human 5-HT2A receptor expressed in Flp-IN HEK293 cells assessed as induction of calcium flux up to 10 uM measured every second for 5 mins by Fluo-4 dye based FLIPR assay; format: cell-based; details: hek293, 5 min
[9] = molecular target: T1, 5-hydroxytryptamine receptor 2C (Homo sapiens); assay: Agonist activity at tTA containing TEV cleavage site-fused 5-HT2C-INI receptor isoform (unknown origin) expressed in TEV-fused beta-arrestin2 expressing HEK cells assessed as induction of beta-arrestin2 recruitment after 20 hrs by Tango assay relative to serotonin; format: cell-based; outline: as §1
[10] = molecular target: T1, 5-hydroxytryptamine receptor 2C (Homo sapiens); assay: Agonist activity at human 5-HT2C-INI receptor isoform expressed in Flp-IN HEK293 cells assessed as induction of Gq-mediated calcium flux up to 10 uM measured every second for 5 mins by Fluo-4 dye based FLIPR assay; format: functional, cell-based
[11] = molecular target: T1, 5-hydroxytryptamine receptor 2C (Homo sapiens); assay: Ratio of Emax to EC50 for tTA containing TEV cleavage site-fused 5-HT2C-INI receptor isoform (unknown origin) expressed in TEV-fused beta-arrestin2 expressing HEK cells assessed as induction of beta-arrestin2 recruitment activity; format: cell-based
[12] = molecular target: T2, 5-hydroxytryptamine receptor 2C; assay: Agonist activity at tTA containing TEV cleavage site-fused 5-HT2C-INI receptor isoform (unknown origin) expressed in TEV-fused beta-arrestin2 expressing HEK cells assessed as induction of beta-arrestin2 recruitment after 20 hrs by Tango assay; format: cell-based

| SMILES | EC50 ([2]; read-out: EC50) [nM] | Emax at 5 min (5-HT2A receptor) [%] | EC50 [3] [nM] | Emax [5] [%] | Activity [6] | Emax at 5 min (5-HT2B receptor) [%] | further results |
| --- | --- | --- | --- | --- | --- | --- | --- |
| COc1ccc(F)cc1[C@H]1C[C@@H]1CNCc1cccs1.Cl | 120 | 34 | 438 | 60 | Not Active |  | log(ratio) [1]: 6.7; Activity [4]: inactive |
| COc1ccc(F)cc1C1CC1CNCc1cccc2ccsc12 (racemic) | 777 | 70 | 2220 | 94 |  | 79 | EC50 [7]: 807 nM |
| COc1ccc(F)cc1C1CC1CNCc1ccccc1C#N (racemic) | 245 | 63 | 721 | 30 |  | 82 | EC50 [7]: 238 nM |
| COc1cccc(CNC[C@H]2C[C@@H]2c2cc(F)ccc2OC)c1.Cl | 231 | 70 | 3700 | 83 | Not Active |  |  |
| COc1ccc(F)cc1C1CC1CNC1CC1 (racemic) | 399 | 69 | 1090 | 70 |  | 14 | EC50 [7]: 641 nM |
| COc1cccc(CNC[C@@H]2C[C@H]2c2cc(F)ccc2OC)c1.Cl | 2600 | 97 | 6840 | 85 | Not Active |  |  |
| COc1ccc(F)cc1C1CC1CNCc1ccccc1O.Cl (racemic) | 304 | 76 | 77 | 63 | Not Active |  |  |
| COc1ccc(F)cc1[C@@H]1C[C@H]1CNCc1ccccc1F.Cl | 1640 | 78 | 1880 | 90 | Not Active |  |  |
| COc1ccc(F)cc1C1CC1CNCc1ccccc1OCCF (racemic) | 28 | 80 | 398 | 16 |  | 11 | Ratio EC50 (Homo sapiens): 2; EC50 [7]: 56 nM |
| COc1ccc(F)cc1C1CC1CNC1(c2ccccc2OC)CC1.Cl (racemic) | 874 | 102 | 655 | 77 | Not Active |  |  |
| COc1ccccc1CNC[C@@H]1C[C@H]1c1cc(F)ccc1OC |  | 94 |  | 104 |  | 72 | EC50 [7]: 570 nM |
| COc1ccc(F)cc1C1CC1CNCc1cccc2cccnc12 (racemic) | 530 | 69 | 460 | 84 |  | 73 | EC50 [7]: 87 nM |
| COc1ccc(CNC[C@H]2C[C@@H]2c2cc(F)ccc2OC)cc1.Cl | 1200 |  |  | 71 | Not Active |  | Activity [8]: Not Active |
| COc1ccccc1CNC[C@H]1C[C@@H]1c1cc(F)ccc1OCCF |  | 78 |  | 93 |  | 22 | Emax [9]: 54% |
| CNC[C@H]1C[C@@H]1c1cc(F)ccc1OCCF.Cl |  |  |  |  | Not Active |  | Activity [8]: Not Active; Activity [10]: inactive |
| COc1ccccc1C(C)NCC1CC1c1cc(F)ccc1OC.Cl (racemic) | 2550 | 106 | 238 | 81 | Not Active |  |  |
| COc1ccc(F)cc1C1CC1CNCc1sccc1OC.Cl (racemic) | 121 | 102 | 148 | 66 | Not Active |  |  |

| SMILES | EC50 ([2]; read-out: EC50) [nM] | Emax at 5 min (5-HT2A receptor) [%] | EC50 [3] [nM] | Emax [5] [%] | Activity [6] | Emax at 5 min (5-HT2B receptor) [%] | further results |
| --- | --- | --- | --- | --- | --- | --- | --- |
| C=CCOc1ccc(F)cc1[C@H]1C[C@@H]1CNC.Cl | 13 | 19 | 284 | 15 | Not Active |  |  |
| COc1ccc(F)cc1[C@H]1C[C@@H]1CNCc1ccccc1F.Cl | 502 | 63 | 1880 | 78 | Not Active |  |  |
| COc1ccc(F)cc1C1CC1CNCC1CCCCC1.Cl (racemic) | 95 |  |  | 15 | Not Active |  | Activity [8]: Not Active |
| COc1ccc(F)cc1C1CC1CNCc1ccsc1OC.Cl (racemic) | 556 | 100 | 463 | 65 | Not Active |  |  |
| COc1ccc(F)cc1C1CC1CNCc1cccc2cc[nH]c12.Cl (racemic) |  |  |  |  | Not Active |  | Activity [8]: Not Active; Activity [10]: inactive |
| COc1ccc(F)cc1[C@@H]1C[C@H]1CNCc1cccs1.Cl | 308 | 59 | 674 | 81 | Not Active |  |  |
| COc1cscc1CNCC1CC1c1cc(F)ccc1OC.Cl (racemic) | 228 | 89 | 145 | 65 | Not Active |  |  |
| COc1ccc(CNC[C@@H]2C[C@H]2c2cc(F)ccc2OC)cc1.Cl |  |  |  |  | Not Active |  | Activity [8]: Not Active; Activity [10]: inactive |
| CNC[C@H]1C[C@@H]1c1cc(F)ccc1OC | 23 | 79 | 271 | 71 |  | 54 | log(ratio) [1]: 7.49; Activity [4]: inactive; EC50 [7]: 89 nM |
| COc1ccccc1CN(C)CC1CC1c1cc(F)ccc1OC.Cl (racemic) | 670 | 24 | 2540 | 49 | Not Active |  |  |
| C=CCOc1ccc(F)cc1[C@H]1C[C@@H]1CNCc1ccccc1OC | 9.2 | 80 | 28 | 97 |  | 28 | log(ratio) [1]: 8.02; EC50 ([2]; read-out: pEC50 (converted)): 8.91 nM; EC50 [7]: 113 nM; log(ratio) [11]: 7.39; Emax [9]: 56%; EC50 [12]: 22.7 nM |
| COc1ccc(F)cc1[C@@H]1C[C@H]1CNCc1ccccc1Cl.Cl | 1860 |  | 2990 | 72 | Not Active |  |  |
| COc1ccc(F)cc1C1CC1CNCc1cccnc1OC (racemic) | 433 | 66 | 1290 | 65 |  | 32 | EC50 [7]: 274 nM |
| COc1ccc(F)cc1C1CC1CNCC1CC1.Cl (racemic) |  | 43 | 4260 |  | Not Active |  | Activity [10]: inactive |
| COc1ccccc1CCNCC1CC1c1cc(F)ccc1OC (racemic) |  | 59 | 307 |  |  |  |  |
| COc1ccc(F)cc1C1CC1CNCc1ccccc1C(N)=O (racemic) | 409 | 67 | 1310 | 31 |  | 82 | EC50 [7]: 335 nM |
| COc1ccc(F)cc1[C@H]1C[C@@H]1CNCc1ccccc1Cl.Cl | 529 | 64 | 3530 | 94 | Not Active |  |  |
